Data published in ChEMBL document CHEMBL1125421, “Cholesterol lowering bile acid binding agents: novel lipophilic polyamines” (1992).

Legend:
Format in all cases: functional
Coturnix coturnix [1] = assay: Effect on serum VLDL+LDL cholesterol (relative to cholestipol hydrochloride) at a dose of 50 mg/kg BW per day
Summary of the method: (§1)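 Cholesterol-fed Japanese quail given compound mixed in diet for 2 weeks; controls diet alone (n = 17-20), positive controls colestipol hydrochloride 1000 mg/kg per day (n = 8-10), treated groups 10 birds. Jugular bleed; VLDL+LDL precipitated from serum with PEG-8000 in 0.2 M glycine pH 9, centrifuged 2000g 45 min 4 °C. Log-transformed cholesterol gives T/C; relative potency from doses giving T/C=0.5 using common slope -0.79.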

Coturnix coturnix [2] = assay: Effect on serum VLDL+LDL cholesterol (relative to cholestipol hydrochloride) at a dose 100 of mg/kg BW per day; summary of the method: as §1
Coturnix coturnix [3] = assay: Effect on serum VLDL+LDL cholesterol (relative to cholestipol hydrochloride) at a dose of 150 mg/kg BW per day; summary of the method: as §1
Coturnix coturnix [4] = assay: Effect on serum VLDL+LDL cholesterol (relative to cholestipol hydrochloride) at a doses of 50, 150 mg/kg BW per day; summary of the method: as §1
Coturnix coturnix [5] = assay: Effect on serum VLDL+LDL cholesterol (relative to cholestipol hydrochloride) at a doses of 10, 25, 50, 100, 150 mg/kg BW per day; summary of the method: as §1
Coturnix coturnix [6] = assay: Effect on serum VLDL+LDL cholesterol (relative to cholestipol hydrochloride) at a doses of 25,50 mg/kg BW per day; summary of the method: as §1
Coturnix coturnix [7] = assay: Effect on serum VLDL+LDL cholesterol (relative to cholestipol hydrochloride) at a dose of 100, 300 mg/kg BW per day; summary of the method: as §1
Coturnix coturnix [8] = assay: Effect on serum VLDL+LDL cholesterol (relative to cholestipol hydrochloride) at a doses of 100, 150, 300 mg/kg BW per day; summary of the method: as §1
Coturnix coturnix [9] = assay: Effect on serum VLDL+LDL cholesterol (relative to cholestipol hydrochloride) at a doses of 25, 50, 100 mg/kg BW per day; summary of the method: as §1
Coturnix coturnix [10] = assay: Effect on serum VLDL+LDL cholesterol (relative to cholestipol hydrochloride) at a dose of 100 mg/kg BW per day; summary of the method: as §1
Coturnix coturnix [11] = assay: Effect on serum VLDL+LDL cholesterol (relative to cholestipol hydrochloride) at a doses of 25,50, 100 mg/kg BW per day; summary of the method: as §1

## O=C(NCCN(CCNC1CCCCCCCCCCC1)CCNC1CCCCCCCCCCC1)c1ccccc1
Coturnix coturnix [1]
  Relative potency: 11

## CN(C)CCN(CCN(C)C1CCCCCCCCCCC1)CCN(C)C1CCCCCCCCCCC1
Coturnix coturnix [1]
  Relative potency: 24

## CCCCCCCCCCCCCCCCNCCN(CCN)CCN
Coturnix coturnix [2]
  Relative potency: 6

## CN(CCN(CC[N+](C)(C)C)CC[N+](C)(C)C)C1CCCCCCCCCCC1.[I-].[I-]
Coturnix coturnix [3]
  Relative potency: 2

## NCCN(CCNC1CCCCCCCCCCCCCC1)CCNC1CCCCCCCCCCCCCC1
Coturnix coturnix [3]
  Relative potency: 7

## COC(=O)CCN(CCN(CCN(CCC(=O)OC)C1CCCCCCCCCCC1)CCN(CCC(=O)OC)C1CCCCCCCCCCC1)C1CCCCCCCCCCC1
Coturnix coturnix [1]
  Relative potency: 4

## C1CCCCCC(NCCN(CCNC2CCCCCCCCCCC2)CCNC2CCCCC2)CCCCC1
Coturnix coturnix [1]
  Relative potency: 21

## NCCN(CCN)CCNC1CCCCCCCCCCCCCCC1
Coturnix coturnix [1]
  Relative potency: 10

## COC(=O)CCNCCN(CCNCCC(=O)OC)CCNC1CCCCCCCCCCC1
Coturnix coturnix [4]
  Relative potency: 7

## NCCN(CCNC1CCCCCCCCCCC1)CCNC1CCCCCCCCCCC1
Coturnix coturnix [5]
  Relative potency: 13

## c1ccc(CNCCN(CCNC2CCCCCCCCCCC2)CCNC2CCCCCCCCCCC2)cc1
Coturnix coturnix [6]
  Relative potency: 18

## C1CCCCCC(NCCN(CCNC2CCCCCCCCCCC2)CCNC2CCC3(CC2)OCCO3)CCCCC1
Coturnix coturnix [6]
  Relative potency: 19

## NCCN(CCN)CCNC1CCCCCCCCCCC1
Coturnix coturnix [7]
  Relative potency: 5

## N#CCCNCCN(CCNCCC#N)CCNC1CCCCCCCCCCC1
Coturnix coturnix [3]
  Relative potency: 2

## N#CCCNCCN(CCNC1CCCCCCCCCCC1)CCNC1CCCCCCCCCCC1
Coturnix coturnix [1]
  Relative potency: 21

## NCCN(CCN)CCNC1CCCCCCCCCCCCCC1
Coturnix coturnix [8]
  Relative potency: 7

## CN(CCN(CCN(C)C1CCCCC1)CCN(C)C1CCCCC1)C1CCCCC1
Coturnix coturnix [3]
  Relative potency: 5

## NCCN(CCNC(=O)c1ccccc1)CCNC(=O)c1ccccc1
Coturnix coturnix [9]
  Relative potency: 5

## NCCN(CCN)CCNCc1ccc(-c2ccccc2)cc1
Coturnix coturnix [10]
  Relative potency: 2

## NCCCOCCN(CCOCCCN)CCOC1CCCCCCCCCCC1
Coturnix coturnix [3]
  Relative potency: 2

## C1CCCCCC(NCCN(CCNC2CCCCCCCCCCC2)CCNC2CCCCCCCCCCC2)CCCCC1
Coturnix coturnix [11]
  Relative potency: 6

## C1CCC(NCCN(CCNC2CCCCC2)CCNC2CCCCC2)CC1
Coturnix coturnix [3]
  Relative potency: 3

## NCCCNCCN(CCNCCCN)CCNC1CCCCCCCCCCC1
Coturnix coturnix [3]
  Relative potency: 4

## NCCNC(=O)CCNCCN(CCNCCC(=O)NCCN)CCNC1CCCCCCCCCCC1
Coturnix coturnix [10]
  Relative potency: 5

## c1ccc(CNCCN(CCNC2C3CC4CC(C3)CC2C4)CCNC2C3CC4CC(C3)CC2C4)cc1 (centres undefined)
Coturnix coturnix [1]
  Relative potency: 13

## Cl.Cl.Cl.NCCN(CCNC1CCCCCCCCCCC1)CCNC1CCCCCCCCCCC1
Coturnix coturnix [1]
  Relative potency: 13

## Cl.Cl.Cl.c1ccc(CNCCN(CCNC2CCCCCCCCCCC2)CCNC2CCCCCCCCCCC2)cc1
Coturnix coturnix [1]
  Relative potency: 29

## CCN(CC)CCN(CCN(CC)CC)CCN(CC)C1CCCCCCCCCCC1.Cl.Cl.Cl
Coturnix coturnix [10]
  Relative potency: 8

## Cl.Cl.Cl.Cl.NCCN(CCNC1CCCCCCCCCCC1)CCNC1CCCCCCCCCCC1
Coturnix coturnix [1]
  Relative potency: 12
